As usually defined, the IC50 is the point on the concentration scale where inhibition reaches its midpoint. As a reminder, the AUC is concentration integrated over time. The bioavailability is dose-corrected exposure relative to a reference, in per cent.

The target in data set [1] is T1, Bifunctional epoxide hydrolase 2 (Homo sapiens, UniProt P34913).
T1 sequence (P34913 whole entry): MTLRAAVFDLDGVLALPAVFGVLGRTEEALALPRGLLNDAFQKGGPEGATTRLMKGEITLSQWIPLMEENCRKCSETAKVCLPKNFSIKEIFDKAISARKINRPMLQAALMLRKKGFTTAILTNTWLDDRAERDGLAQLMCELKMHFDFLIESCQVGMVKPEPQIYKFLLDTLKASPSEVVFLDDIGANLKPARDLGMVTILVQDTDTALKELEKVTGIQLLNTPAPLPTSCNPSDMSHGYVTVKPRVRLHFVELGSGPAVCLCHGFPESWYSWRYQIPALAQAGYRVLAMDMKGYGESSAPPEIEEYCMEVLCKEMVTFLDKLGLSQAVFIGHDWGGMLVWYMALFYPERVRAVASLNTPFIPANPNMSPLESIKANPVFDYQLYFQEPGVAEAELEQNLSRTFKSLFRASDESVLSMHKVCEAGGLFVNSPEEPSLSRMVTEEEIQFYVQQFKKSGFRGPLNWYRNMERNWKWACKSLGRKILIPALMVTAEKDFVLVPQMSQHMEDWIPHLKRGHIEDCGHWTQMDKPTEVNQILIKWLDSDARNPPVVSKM
Nature of the data set: Inhibition of human soluble epoxide hydrolase.

In data set [2] the target is T1, Bifunctional epoxide hydrolase 2. The format is cell-based, HUVEC.
For data set [3], the target named is Voltage-gated inwardly rectifying potassium channel KCNH2 (Homo sapiens, UniProt Q12809). Nature of the data set: Inhibition of human ERG by patch clamp analysis. An outline of the steps: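 hERG inhibition measured by high-throughput patch clamp; percent inhibition at 30 µM.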
Voltage-gated inwardly rectifying potassium channel KCNH2, sequence (Q12809 whole entry): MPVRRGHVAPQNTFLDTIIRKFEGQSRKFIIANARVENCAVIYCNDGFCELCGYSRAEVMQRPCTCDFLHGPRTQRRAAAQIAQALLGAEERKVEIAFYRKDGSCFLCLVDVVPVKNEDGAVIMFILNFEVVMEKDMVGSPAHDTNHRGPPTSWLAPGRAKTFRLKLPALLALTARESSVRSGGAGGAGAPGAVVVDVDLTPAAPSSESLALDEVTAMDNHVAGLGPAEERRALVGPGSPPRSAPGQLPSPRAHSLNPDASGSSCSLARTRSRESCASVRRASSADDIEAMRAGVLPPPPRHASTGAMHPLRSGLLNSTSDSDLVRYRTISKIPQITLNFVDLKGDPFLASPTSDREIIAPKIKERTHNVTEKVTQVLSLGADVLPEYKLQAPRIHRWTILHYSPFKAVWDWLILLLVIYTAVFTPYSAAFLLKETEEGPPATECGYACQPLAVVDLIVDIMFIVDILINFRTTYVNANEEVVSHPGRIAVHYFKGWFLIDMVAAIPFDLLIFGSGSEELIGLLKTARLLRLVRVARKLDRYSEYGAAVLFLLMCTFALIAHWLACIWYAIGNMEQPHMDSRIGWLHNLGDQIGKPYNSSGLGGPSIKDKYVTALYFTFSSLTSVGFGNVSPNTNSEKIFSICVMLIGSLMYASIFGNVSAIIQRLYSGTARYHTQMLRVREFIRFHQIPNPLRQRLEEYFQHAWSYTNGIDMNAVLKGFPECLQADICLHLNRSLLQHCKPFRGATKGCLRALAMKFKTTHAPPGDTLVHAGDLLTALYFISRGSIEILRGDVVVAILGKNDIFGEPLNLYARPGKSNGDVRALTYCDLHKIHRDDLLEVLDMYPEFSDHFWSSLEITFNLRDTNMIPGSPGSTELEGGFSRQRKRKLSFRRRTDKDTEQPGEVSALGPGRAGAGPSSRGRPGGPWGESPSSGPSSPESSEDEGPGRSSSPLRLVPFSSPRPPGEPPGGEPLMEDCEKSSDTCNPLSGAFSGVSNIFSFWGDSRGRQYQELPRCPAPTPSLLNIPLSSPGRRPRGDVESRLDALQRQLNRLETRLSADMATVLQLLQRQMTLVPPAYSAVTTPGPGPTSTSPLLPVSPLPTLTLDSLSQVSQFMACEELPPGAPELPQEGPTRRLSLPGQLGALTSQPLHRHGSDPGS
For orientation: The patch-clamp technique gives a direct electrical read-out from membranes.

Data set [4] in a line: AUC (24 hrs) in rat at 10 mg/kg, po. The format is ADME, organism-based. Also noted: time < 24 hr, dose 10 mg/kg, route oral. Particulars: plasma.
The target of data set [5] is T2, Cytochrome P450 1A2 (Homo sapiens, UniProt P05177).
T2 sequence (P05177 whole entry): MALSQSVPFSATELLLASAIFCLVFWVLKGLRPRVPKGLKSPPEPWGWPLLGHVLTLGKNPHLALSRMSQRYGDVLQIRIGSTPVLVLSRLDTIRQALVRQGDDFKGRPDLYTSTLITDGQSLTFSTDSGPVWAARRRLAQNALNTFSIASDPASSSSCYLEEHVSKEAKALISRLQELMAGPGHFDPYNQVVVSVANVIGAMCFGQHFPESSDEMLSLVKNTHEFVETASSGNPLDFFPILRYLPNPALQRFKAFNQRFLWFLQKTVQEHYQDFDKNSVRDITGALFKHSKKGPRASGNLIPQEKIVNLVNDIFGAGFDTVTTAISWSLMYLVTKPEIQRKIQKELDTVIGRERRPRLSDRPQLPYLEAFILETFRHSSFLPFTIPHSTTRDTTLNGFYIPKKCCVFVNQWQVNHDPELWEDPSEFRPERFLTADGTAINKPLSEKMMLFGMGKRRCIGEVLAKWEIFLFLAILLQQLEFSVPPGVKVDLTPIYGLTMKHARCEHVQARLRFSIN
Nature of the data set: Inhibition of CYP1A2. The format is ADME.

The target in data set [6] is T3, Cytochrome P450 2B6 (Homo sapiens, UniProt P20813).
T3 sequence (P20813 whole entry): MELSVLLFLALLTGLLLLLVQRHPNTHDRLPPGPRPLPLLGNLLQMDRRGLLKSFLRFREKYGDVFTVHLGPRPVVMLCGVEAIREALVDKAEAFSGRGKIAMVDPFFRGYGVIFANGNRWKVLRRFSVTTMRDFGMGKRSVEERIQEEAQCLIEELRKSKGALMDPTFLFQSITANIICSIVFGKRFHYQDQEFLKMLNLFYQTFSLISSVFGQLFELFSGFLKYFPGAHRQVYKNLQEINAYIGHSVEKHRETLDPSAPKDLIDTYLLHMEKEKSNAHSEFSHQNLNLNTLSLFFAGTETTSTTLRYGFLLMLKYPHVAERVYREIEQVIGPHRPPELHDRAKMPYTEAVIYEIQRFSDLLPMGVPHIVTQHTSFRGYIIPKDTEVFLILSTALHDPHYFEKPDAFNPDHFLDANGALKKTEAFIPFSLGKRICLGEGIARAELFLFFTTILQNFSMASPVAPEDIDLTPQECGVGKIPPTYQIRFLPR
Nature of the data set: Inhibition of CYP2B6. The data set is classed as ADME.

The target of data set [7] is Cytochrome P450 2C9 (Homo sapiens, UniProt P11712). Description: Inhibition of CYP2C9. The format is ADME.
Cytochrome P450 2C9, sequence (P11712 whole entry): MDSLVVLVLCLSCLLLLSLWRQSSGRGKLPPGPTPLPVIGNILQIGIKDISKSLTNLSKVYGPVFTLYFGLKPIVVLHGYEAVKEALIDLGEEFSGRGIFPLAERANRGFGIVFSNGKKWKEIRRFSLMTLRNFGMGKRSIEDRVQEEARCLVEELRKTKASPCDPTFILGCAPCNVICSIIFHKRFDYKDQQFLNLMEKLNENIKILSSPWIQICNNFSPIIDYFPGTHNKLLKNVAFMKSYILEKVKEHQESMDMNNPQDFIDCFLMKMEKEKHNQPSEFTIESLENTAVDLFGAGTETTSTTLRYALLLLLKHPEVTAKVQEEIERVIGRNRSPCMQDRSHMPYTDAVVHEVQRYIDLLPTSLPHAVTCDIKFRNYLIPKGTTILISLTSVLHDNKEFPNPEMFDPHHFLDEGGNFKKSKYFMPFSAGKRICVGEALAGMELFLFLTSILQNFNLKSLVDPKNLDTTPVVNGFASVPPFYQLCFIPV
Data set [8] deals with Cytochrome P450 2C19 (Homo sapiens, UniProt P33261). Description: Inhibition of CYP2C19. The data set is classed as ADME.
Cytochrome P450 2C19, sequence (P33261 whole entry): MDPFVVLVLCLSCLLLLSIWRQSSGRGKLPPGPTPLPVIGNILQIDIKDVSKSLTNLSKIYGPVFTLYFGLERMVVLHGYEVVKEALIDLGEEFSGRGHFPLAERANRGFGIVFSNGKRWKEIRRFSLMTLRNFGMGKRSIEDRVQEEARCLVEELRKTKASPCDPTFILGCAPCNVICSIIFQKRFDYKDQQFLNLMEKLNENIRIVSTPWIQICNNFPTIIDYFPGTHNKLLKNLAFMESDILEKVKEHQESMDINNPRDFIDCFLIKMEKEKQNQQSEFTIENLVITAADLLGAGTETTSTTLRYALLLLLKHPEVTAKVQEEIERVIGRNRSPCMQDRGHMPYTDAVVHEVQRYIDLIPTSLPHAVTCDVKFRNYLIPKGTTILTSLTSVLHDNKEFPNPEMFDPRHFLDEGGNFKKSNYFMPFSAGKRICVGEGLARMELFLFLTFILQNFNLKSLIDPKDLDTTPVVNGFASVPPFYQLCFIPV
Data set [9] concerns the target Cytochrome P450 3A4 (Homo sapiens, UniProt P08684). Description: Inhibition of CYP3A4. The format is ADME.
The nature of data set [10]: Oral bioavailability in cynomolgus monkey. The format is ADME, organism-based, Macaca fascicularis. To be noted: in vivo.
Data set [11] can be described thus: Oral bioavailability in rat. The data set is classed as ADME, organism-based. Particulars: in vivo.
Data set [12] has as its system Rattus norvegicus. Description: Antihypertensive activity against spontaneously hypertensive rat assessed as decrease in mean blood pressure at 100 mg/kg, po. The data set is classed as functional, organism-based. Set-up: dose 100 mg/kg.
The test system of data set [13] is Mus musculus. Nature of the data set: Antidiabetic activity in diet induced obese mouse assessed as reduction in maximal glucose excursion at 100 mg/kg, po BID for 4 weeks. The format is functional, organism-based. Set-up: dose 100 mg/kg. An outline of the steps:
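Male C57BL/6 mice fed 45% fat diet plus high fructose corn syrup (0.42 kcal/mL) for 6 weeks beforehand and throughout. Oral gavage BID for 12 weeks. After 4 weeks, intraperitoneal glucose 2 g/kg given 4 h post-dose.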

Data set [14] has as its system Rattus norvegicus. Nature of the data set: Antihypertensive activity against AngII-induced hypertension in telemetered rat assessed as decrease in systolic blood pressure at 50 mg/kg, po. To be noted: Artery, read-out: INH.
Data set [15] concerns Rattus norvegicus. Description: Antihypertensive activity against AngII-induced hypertension in telemetered rat assessed as decrease in diastolic blood pressure at 50 mg/kg, po. The data set is classed as functional, organism-based. Set-up: dose 50 mg/kg. To be noted: Artery. The procedure, abridged: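 Sprague–Dawley rats made hypertensive by continuous AngII infusion, 65 ng/min. Dosed orally twice daily as a suspension in 0.5% carboxymethylcellulose, 0.1% Tween 80. Systolic and diastolic pressure recorded continuously by telemetry and compared against vehicle control.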

The test system of data set [16] is Mus musculus. Description: Inhibition of soluble epoxide hydrolase in diet induced obese mouse assessed as inhibition of EET hydrolysis at 100 mg/kg, po BID for 12 weeks measured 7 hrs post last dose.

The source made the active and inactive calls. The rule behind the calls is not given here. Where only a bound is given, the exact number is not on record here.

Cytochrome P450 3A4, sequence (P08684 whole entry): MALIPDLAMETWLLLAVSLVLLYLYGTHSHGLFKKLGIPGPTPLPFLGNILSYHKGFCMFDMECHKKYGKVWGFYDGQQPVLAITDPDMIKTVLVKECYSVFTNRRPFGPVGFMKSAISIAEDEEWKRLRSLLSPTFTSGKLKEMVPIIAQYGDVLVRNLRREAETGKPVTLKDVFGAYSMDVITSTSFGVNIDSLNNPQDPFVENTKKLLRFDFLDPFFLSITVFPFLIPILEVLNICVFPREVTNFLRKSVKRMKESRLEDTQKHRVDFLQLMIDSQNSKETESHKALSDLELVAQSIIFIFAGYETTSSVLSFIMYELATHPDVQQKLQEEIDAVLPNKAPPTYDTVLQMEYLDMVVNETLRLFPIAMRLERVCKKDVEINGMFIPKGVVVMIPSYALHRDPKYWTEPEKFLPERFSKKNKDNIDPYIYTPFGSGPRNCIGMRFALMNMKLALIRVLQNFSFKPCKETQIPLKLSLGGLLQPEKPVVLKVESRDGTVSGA

As for `CC(=O)N1CCC(NC(=O)NC2C3CCC2CC3)CC1` (stereo not given), the IC50 came out at 14 nM in data set [1] and 120 nM in [2].

For the compound `CC(=O)N1CCC(NC(=O)NC23CC4(F)CC(F)(CC(F)(C4)C2)C3)CC1`, the concentration for half-maximal inhibition (IC50) in data set [1] is 120 nM.

Regarding `CC(C)S(=O)(=O)N1CCC(NC(=O)Nc2ccc(C(F)(F)F)cc2)CC1`, the “inhibition (INH)” value in data set [3] is 13%. The AUC at 24 h in [4] came to 5890 ng·h/mL.

`CC(=O)N1CCC(NC(=O)NC2CCC(C)(C)CC2)CC1`: the results for the IC50 in data set [1] and in data set [2] were 6 nM and 38 nM, respectively. The “inhibition (INH)” value in data set [3] was determined as 0.8%.

For `CS(=O)(=O)N1CCC(NC(=O)NC23CC4CC(CC(C4)C2)C3)CC1`, the IC50 in data set [1] was determined as 1.9 nM; in data set [2], 3.9 nM. For the same compound, the “inhibition (INH)” value in data set [3] is given as -2.8%. In addition, in [4], the AUC at 24 h is 640 ng·h/mL.

In [1], `CC(=O)N1CCC(NC(=O)NC2CCC(F)(F)CC2)CC1` returned an IC50 of 185 nM.

With `CC(=O)N1CCC(NC(=O)NC23CC4CC(F)(CC(F)(C4)C2)C3)CC1`, in [1], half-maximal inhibition (IC50) was put at 58 nM.

The compound `CC(C)S(=O)(=O)N1CCC(NC(=O)Nc2ccc(OC(F)(F)F)cc2)CC1` returned an IC50 in [2] of 64 nM. The “inhibition (INH)” value in data set [3] is recorded as 11%. The same compound yielded an area under the curve (AUC) at 24 h in data set [4] of 7300 ng·h/mL.

Compound `CC(=O)N1CCC(NC(=O)Nc2ccc(C(F)(F)F)cc2)CC1` had an AUC at 24 h in [4] of 13100 ng·h/mL.

With `CC(=O)N1CCC(NC(=O)NC23CC4CC(CC(C4)C2)C3)CC1` [AR9281], the “inhibition (INH)” value is less than 8% in data set [3]; “Not Active” in [5]; “Not Active” in [6]; “Not Active” in data set [7]; “Not Active” in data set [8]; “Not Active” in data set [9]. Besides, the AUC at 24 h in data set [4] is 720 ng·h/mL. Besides, the bioavailability in [10] was 25%; in [11], 100%. The outcome in data set [12] was inactive. Besides, the result in [13], in data set [15] and in data set [16] was Active. Also, the inhibition in vivo at 50 mg/kg in data set [14] stood at 8%.

`CS(=O)(=O)N1CCC(NC(=O)Nc2ccc(C(F)(F)F)cc2)CC1` registered an AUC at 24 h in data set [4] of 6850 ng·h/mL.

`O=C(Nc1ccc(OC(F)(F)F)cc1)NC1CCN(C(=O)c2cccnc2)CC1` yielded an IC50 in data set [2] of 6.7 nM. Moreover, the “inhibition (INH)” value in data set [3] is given as 57%. In data set [4], the AUC at 24 h came out at 11300 ng·h/mL.

Turning to `CC(=O)N1CCC(NC(=O)NC2CC3(C)CCC2CC3)CC1` (stereo not given), the IC50 in data set [1] was 25 nM; in [2], 300 nM. The AUC at 24 h in [4] was determined as 1480 ng·h/mL.

Regarding `CC(=O)N1CCC(NC(=O)NC2CCC(C(C)(C)C)CC2)CC1` (stereo not given), the IC50 was 13 nM in [1] and 270 nM in data set [2]. Also, in [3], the “inhibition (INH)” value is given as 7%. The compound further displayed an AUC at 24 h in data set [4] of 1780 ng·h/mL.

As to `CC(=O)N1CCC(NC(=O)NC2CCCCCC2)CC1`, the IC50 in data set [1] stood at 0.8 nM; in data set [2], 27 nM. Also, the “inhibition (INH)” value in data set [3] turned out to be 9%. Also, the AUC at 24 h in data set [4] was found to be 7840 ng·h/mL.

The compound `CC(=O)N1CCC(NC(=O)NC2CCCCC2)CC1` showed an IC50 in data set [1] of 29 nM.

Regarding `O=C(NC1CCCCC1)NC1CCN(C(=O)c2ccccn2)CC1`, the figures for the IC50 in [1] and in data set [2] were 6.4 nM and 67 nM, respectively. The “inhibition (INH)” value in [3] turned out to be 3.4%. The exposure (AUC) at 24 h in data set [4] came out at 8320 ng·h/mL.

In the case of `CC(=O)N1CCC(NC(=O)Nc2cccc(C(F)(F)F)c2)CC1`, half-maximal inhibition in data set [2] (IC50) required 226 nM. Besides, the “inhibition (INH)” value in [3] was 10%. In [4], this compound gave an AUC at 24 h of 19600 ng·h/mL.

(Values after ChEMBL document CHEMBL1667772 (Bioorg Med Chem Lett, 2011).)
